Test results: ChEMBL document CHEMBL1138751, “Dipeptidomimetic ketomethylene isosteres as pro-moieties for drug transport via the human intestinal di-/tripeptide transporter hPEPT1: design, synthesis, stability, and biological investigations” (J Med Chem, 2004)

Experiments:
[1] = target: T1, Solute carrier family 15 member 1 (Homo sapiens, UniProt P46059); test: Inhibition of [14C]Gly-Sar transport by hPEPT1 in Caco-2 cell monolayers; assay type: cell-based
T1 sequence (P46059 whole entry): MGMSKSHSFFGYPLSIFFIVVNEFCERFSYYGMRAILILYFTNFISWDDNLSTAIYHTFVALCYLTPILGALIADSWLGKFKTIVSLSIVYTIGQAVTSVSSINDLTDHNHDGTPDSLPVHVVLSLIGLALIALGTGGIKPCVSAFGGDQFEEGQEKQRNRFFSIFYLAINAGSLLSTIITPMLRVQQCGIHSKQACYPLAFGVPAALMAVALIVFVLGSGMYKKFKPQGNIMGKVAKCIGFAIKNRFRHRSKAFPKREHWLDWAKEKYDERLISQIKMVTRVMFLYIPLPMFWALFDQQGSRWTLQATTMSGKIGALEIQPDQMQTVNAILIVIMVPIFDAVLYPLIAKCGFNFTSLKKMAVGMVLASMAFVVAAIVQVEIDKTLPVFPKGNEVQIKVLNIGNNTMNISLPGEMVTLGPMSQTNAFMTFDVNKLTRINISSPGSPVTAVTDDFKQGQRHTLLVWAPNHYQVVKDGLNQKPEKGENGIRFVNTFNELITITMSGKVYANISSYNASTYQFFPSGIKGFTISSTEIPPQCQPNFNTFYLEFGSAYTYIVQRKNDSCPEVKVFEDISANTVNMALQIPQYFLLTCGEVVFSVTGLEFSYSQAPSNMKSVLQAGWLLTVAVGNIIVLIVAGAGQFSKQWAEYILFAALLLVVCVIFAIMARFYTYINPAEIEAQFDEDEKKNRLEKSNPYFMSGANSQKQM
Method in brief: (§1)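 Caco-2 monolayers on Transwell filters, used 25–27 days after seeding (TEER 354 ± 41 […]). Compound at varying concentrations plus 0.5 μCi [14C]-Gly-Sar in apical MES-buffered HBSS (pH 6.0, 0.05% BSA); HEPES buffer (pH 7.4) basolateral. Incubated 5 min at 37 °C with shaking, washed with ice-cold HBSS, and cell-associated radioactivity counted. Inhibition fitted to a Hill-type equation for IC50; Ki derived by Cheng–Prusoff using Gly-Sar Km 1.1 mM. Duplicates in three passages.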

[2] = target: T1, Solute carrier family 15 member 1; test: Affinity for hPEPT1 in mature Caco-2 cell monolayers using [14C]-Gly-Sar; method in brief: as §1

| SMILES | IC50 [1] [µM] | Ki [2] [µM] |
| --- | --- | --- |
| N[C@@H](Cc1ccccc1)C(=O)CCC(=O)OCc1ccccc1 | 915 | 905 |
| NC(CC(=O)OCc1ccccc1)C(=O)CCC(=O)O (stereo not given) | 422 | 417 |
| CC(C)[C@H](N)C(=O)CCC(=O)OCc1ccccc1 | 134 | 133 |
| N[C@@H](Cc1ccccc1)C(=O)C[C@@H](CC(=O)OCc1ccccc1)C(=O)O | 69 | 68 |
| CC(C)[C@H](N)C(=O)C[C@@H](CC(=O)OCc1ccccc1)C(=O)O | 19 | 19 |
